Results published in ChEMBL document CHEMBL4138126, “Synthesis, antiproliferative, anti-tubulin activity, and docking study of new 1,2,4-triazoles as potential combretastatin analogues” (Eur J Med Chem, 2017).

Tests used:
IGROV-1 = assay: Growth inhibition of human IGROV1 cells assessed as cell growth at 10 uM after 48 hrs by sulforhodamine B assay; format: functional; settings: IGROV-1, 48 h, read-out: Activity
How it was run: (§1)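 NCI 60-cell-line panel screen (nine cancer types). Compounds added at single concentration 10^-5 M, cultures incubated 48 h; growth inhibition percentages reported.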

NCI-H226 = assay: Growth inhibition of human NCI-H226 cells assessed as cell growth at 10 uM after 48 hrs by sulforhodamine B assay; format: functional; settings: NCI-H226, 48 h, read-out: Activity; how it was run: as §1
SK-MEL-5 = assay: Growth inhibition of human SK-MEL-5 cells assessed as cell growth at 10 uM after 48 hrs by sulforhodamine B assay; format: functional; settings: SK-MEL-5, 48 h, read-out: Activity; how it was run: as §1
OVCAR-3 = assay: Growth inhibition of human OVCAR3 cells assessed as cell growth at 10 uM after 48 hrs by sulforhodamine B assay; format: functional; settings: OVCAR-3, 48 h, read-out: Activity; how it was run: as §1
NCI/ADR-RES = assay: Growth inhibition of human NCI-ADR-RES cells assessed as cell growth at 10 uM after 48 hrs by sulforhodamine B assay; format: functional; settings: read-out: Activity; how it was run: as §1
HCC 2998 = assay: Growth inhibition of human HCC2998 cells assessed as cell growth at 10 uM after 48 hrs by sulforhodamine B assay; format: functional; settings: HCC 2998, 48 h, read-out: Activity; how it was run: as §1
SF-539 = assay: Growth inhibition of human SF539 cells assessed as cell growth at 10 uM after 48 hrs by sulforhodamine B assay; format: functional; settings: SF-539, 48 h, read-out: Activity; how it was run: as §1
CCRF-CEM = assay: Growth inhibition of human CCRF-CEM cells assessed as cell growth at 10 uM after 48 hrs by sulforhodamine B assay; format: functional; settings: read-out: Activity; how it was run: as §1
OVCAR-5 = assay: Growth inhibition of human OVCAR5 cells assessed as cell growth at 10 uM after 48 hrs by sulforhodamine B assay; format: functional; settings: OVCAR-5, 48 h, read-out: Activity; how it was run: as §1
MDA-MB-435 = assay: Growth inhibition of human MDA-MB-435 cells assessed as cell growth at 10 uM after 48 hrs by sulforhodamine B assay; format: functional; settings: MDA-MB-435, 48 h, read-out: Activity; how it was run: as §1
COLO 205 = assay: Growth inhibition of human COLO205 cells assessed as cell growth at 10 uM after 48 hrs by sulforhodamine B assay; format: functional; settings: COLO 205, 48 h, read-out: Activity; how it was run: as §1
LOX IMVI = assay: Growth inhibition of human LOXIMVI cells assessed as cell growth at 10 uM after 48 hrs by sulforhodamine B assay; format: functional; settings: read-out: Activity; how it was run: as §1
UACC-62 = assay: Growth inhibition of human UACC62 cells assessed as cell growth at 10 uM after 48 hrs by sulforhodamine B assay; format: functional; settings: UACC-62, 48 h, read-out: Activity
How it was run: (§2)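 NCI 60-cell-line panel from nine tumour types (leukaemia, lung, colon, CNS, melanoma, ovarian, renal, prostate, breast). Each compound was added at one single concentration, and cultures were incubated for 48 h. Results are reported as percent growth inhibition.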

HOP-62 = assay: Growth inhibition of human HOP62 cells assessed as cell growth at 10 uM after 48 hrs by sulforhodamine B assay; format: functional; settings: HOP-62, 48 h, read-out: Activity; how it was run: as §1
T47D = assay: Growth inhibition of human T47D cells assessed as cell growth at 10 uM after 48 hrs by sulforhodamine B assay; format: functional; settings: read-out: Activity; how it was run: as §2
Hs-578T = assay: Growth inhibition of human Hs 578T cells assessed as cell growth at 10 uM after 48 hrs by sulforhodamine B assay; format: functional; settings: read-out: Activity; how it was run: as §1
SNB-75 = assay: Growth inhibition of human SNB75 cells assessed as cell growth at 10 uM after 48 hrs by sulforhodamine B assay; format: functional; settings: SNB-75, 48 h, read-out: Activity; how it was run: as §2
MDA-MB-468 = assay: Growth inhibition of human MDA-MB-468 cells assessed as cell growth at 10 uM after 48 hrs by sulforhodamine B assay; format: functional; settings: MDA-MB-468, 48 h, read-out: Activity; how it was run: as §1
786-0 = assay: Growth inhibition of human 786-0 cells assessed as cell growth at 10 uM after 48 hrs by sulforhodamine B assay; format: functional; settings: 786-0, 48 h, read-out: Activity; how it was run: as §1
SK-MEL-28 = assay: Growth inhibition of human SK-MEL-28 cells assessed as cell growth at 10 uM after 48 hrs by sulforhodamine B assay; format: functional; settings: SK-MEL-28, 48 h, read-out: Activity; how it was run: as §1
NCI-H322M = assay: Growth inhibition of human NCI-H322M cells assessed as cell growth at 10 uM after 48 hrs by sulforhodamine B assay; format: functional; settings: read-out: Activity; how it was run: as §1
SN12C = assay: Growth inhibition of human SN12C cells assessed as cell growth at 10 uM after 48 hrs by sulforhodamine B assay; format: functional; settings: read-out: Activity; how it was run: as §2
SR = assay: Growth inhibition of human SR cells assessed as cell growth at 10 uM after 48 hrs by sulforhodamine B assay; format: functional; settings: read-out: Activity; how it was run: as §2
A498 = assay: Growth inhibition of human A498 cells assessed as cell growth at 10 uM after 48 hrs by sulforhodamine B assay; format: functional; settings: A498, 48 h, read-out: Activity; how it was run: as §1
CAKI-1 = assay: Growth inhibition of human CAKI-1 cells assessed as cell growth at 10 uM after 48 hrs by sulforhodamine B assay; format: functional; settings: CAKI-1, 48 h, read-out: Activity; how it was run: as §1
K562 = assay: Growth inhibition of human K562 cells assessed as cell growth at 10 uM after 48 hrs by sulforhodamine B assay; format: functional; settings: K562, 48 h, read-out: Activity; how it was run: as §1
MDA-MB-231 = assay: Growth inhibition of human MDA-MB-231 cells assessed as cell growth at 10 uM after 48 hrs by sulforhodamine B assay; format: functional; settings: MDA-MB-231, 48 h, read-out: Activity; how it was run: as §1
KM12 = assay: Growth inhibition of human KM12 cells assessed as cell growth at 10 uM after 48 hrs by sulforhodamine B assay; format: functional; settings: KM12, 48 h, read-out: Activity; how it was run: as §1
PC-3 = assay: Growth inhibition of human PC3 cells assessed as cell growth at 10 uM after 48 hrs by sulforhodamine B assay; format: functional; settings: PC-3, 48 h, read-out: Activity; how it was run: as §1
UACC-257 = assay: Growth inhibition of human UACC257 cells assessed as cell growth at 10 uM after 48 hrs by sulforhodamine B assay; format: functional; settings: UACC-257, 48 h, read-out: Activity; how it was run: as §2
[1] = Inhibition of beta tubulin polymerisation in human HepG2 cells incubated for 2 hrs using TMB substrate by ELISA; format: cell-based; settings: HepG2, 2 h
HepG2 = assay: Inhibition of beta tubulin polymerisation in human HepG2 cells incubated for 2 hrs using TMB substrate by ELISA relative to untreated control; format: cell-based; parameters: concentration or dose not given beside the values; settings: dose or concentration not given here

SMILES	growth at 10 µM (IGROV-1)	growth at 10 µM (NCI-H226)	growth at 10 µM (OVCAR-3)	growth at 10 µM (NCI/ADR-RES)	growth at 10 µM (SF-539)	growth at 10 µM (OVCAR-5)	growth at 10 µM (MDA-MB-435)	growth at 10 µM (COLO 205)	growth at 10 µM (LOX IMVI)	growth at 10 µM (HOP-62)	growth at 10 µM (T47D)	growth at 10 µM (Hs-578T)	growth at 10 µM (SNB-75)	growth at 10 µM (MDA-MB-468)	growth at 10 µM (786-0)	growth at 10 µM (NCI-H322M)	growth at 10 µM (SR)	growth at 10 µM (A498)	growth at 10 µM (CAKI-1)	growth at 10 µM (MDA-MB-231)	also measured
CCOc1ccc(-n2nc(C(=O)Nc3ccccc3OC)nc2-c2cc(OC)c(OC)c(OC)c2)cc1	99.3%	82.3%	95.6%	85.3%	85.7%	82.4%	86.9%	78.7%	92.2%	86.5%	50.2%	81.5%	66.6%	92.3%	79.1%	77.4%	65.7%	83.8%	66.7%	44.5%	growth at 10 µM (SK-MEL-5): 73.8%; growth at 10 µM (HCC 2998): 99.7%; growth at 10 µM (CCRF-CEM): 94%; growth at 10 µM (UACC-62): 85.2%; growth at 10 µM (SK-MEL-28): 78.3%; growth at 10 µM (SN12C): 83.1%; growth at 10 µM (K562): 79.6%; growth at 10 µM (KM12): 96.2%; growth at 10 µM (PC-3): 65.5%; growth at 10 µM (UACC-257): 97.9%
CCOc1ccc(-n2nc(C(=O)Nc3cccc(OC)c3)nc2-c2cc(OC)c(OC)c(OC)c2)cc1	90.7%	77.3%	78.7%	77.5%	90.2%	95.5%	86.8%	66.6%	80.8%	91.9%	58.5%	73.2%	68.1%	93.4%	84.8%	79.8%	52.6%	78.8%	72.5%	55.1%	growth at 10 µM (CCRF-CEM): 51.9%; IC50 [1]: 36.8 µM; inhibition (HepG2): 49.6%; growth at 10 µM (KM12): 71.2%; growth at 10 µM (PC-3): 59%; growth at 10 µM (UACC-257): 94.7%
CCOc1ccc(-n2nc(C(=O)Nc3ccccc3)nc2-c2cc(OC)c(OC)c(OC)c2)cc1	55.1%	80%	43.2%	45.7%	62%	84.1%	0.19%	22.1%	55.8%	55.7%	39.4%	39.6%	35.1%	42.5%	69.4%	67.6%	17%	10.3%	51.6%	43.9%	growth at 10 µM (CCRF-CEM): 50.8%; IC50 [1]: 41.8 µM; inhibition (HepG2): 42.7%; growth at 10 µM (KM12): 27.5%; growth at 10 µM (PC-3): 44.9%; growth at 10 µM (UACC-257): 66.4%
CCOc1ccc(-n2nc(C(=O)NCc3ccccc3OC)nc2-c2cc(OC)c(OC)c(OC)c2)cc1	43.7%	62.5%	49.4%	27.8%	49.2%	74.2%	22.1%	30.3%	36.3%	62.2%	17%	55.1%	30%	72.4%	41.5%	52.4%	35.9%	30%	25.9%	17.8%	growth at 10 µM (SK-MEL-5): -1.22%; growth at 10 µM (HCC 2998): 57.5%; growth at 10 µM (CCRF-CEM): 39.7%; IC50 [1]: 0.6 µM; inhibition (HepG2): 85.6%; growth at 10 µM (UACC-62): 37%; growth at 10 µM (SK-MEL-28): 36.6%; growth at 10 µM (SN12C): 39.7%; growth at 10 µM (K562): 22.1%; growth at 10 µM (KM12): 33.8%; growth at 10 µM (PC-3): 24.6%; growth at 10 µM (UACC-257): 62.7%
COc1cccc(-n2nc(C(=O)Nc3ccccc3)nc2-c2cc(OC)c(OC)c(OC)c2)c1	93.1%	96.9%	99.9%	93.1%	93.6%	89.5%	90.4%	104%	102%	83.8%	62.2%	99.7%	55.5%	84.5%	79.4%	81.1%	93.9%	100%	73.6%	104%	growth at 10 µM (SK-MEL-5): 93.8%; growth at 10 µM (HCC 2998): 87.3%; growth at 10 µM (CCRF-CEM): 105%; IC50 [1]: 6.5 µM; inhibition (HepG2): 62.3%; growth at 10 µM (UACC-62): 95.3%; growth at 10 µM (SK-MEL-28): 96.6%; growth at 10 µM (SN12C): 100%; growth at 10 µM (K562): 121%; growth at 10 µM (KM12): 96.6%; growth at 10 µM (PC-3): 90%; growth at 10 µM (UACC-257): 103%
CCOc1ccc(-n2nc(C(=O)Nc3ccc(F)c(F)c3F)nc2-c2cc(OC)c(OC)c(OC)c2)cc1	95.6%	91.2%	91.6%	88.6%	87.9%	81.5%	90%	90%	94%	86.5%	65.7%	80.7%	68.3%	90.2%	79.6%	69.5%	86.5%	88.7%	60.5%	73.6%	growth at 10 µM (SK-MEL-5): 87%; growth at 10 µM (HCC 2998): 94.6%; growth at 10 µM (UACC-62): 89.7%; growth at 10 µM (SK-MEL-28): 86.7%; growth at 10 µM (SN12C): 86.5%; growth at 10 µM (K562): 90.7%; growth at 10 µM (KM12): 96%; growth at 10 µM (PC-3): 71.6%; growth at 10 µM (UACC-257): 101%
